SMILES strings stand for the structures. Activity calls are given as the source filed them. The rule behind the calls is not given here.

Results on one compound are retold here after ChEMBL document CHEMBL3992522, “Antileishmanial Activity of Pyrazolopyridine Derivatives and Their Potential as an Adjunct Therapy with Miltefosine” (J Med Chem, 2017).

In data set [1] the test system is Mus musculus. Kind of data set: Increase in iNOS-mediated NO generation in Balb/c mouse splenocytes infected with Leishmania donovani amastigote forms at 25 mg/kg, ip for 5 consecutive days measured on day 4 and 7 post last treatment followed by soluble Leishmania donovani promastigote antigen-stimulation for 72 hrs by Griess assay relative to control. Type of data set: functional. A digest of the protocol: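 Splenocytes from treated infected BALB/c mice (5-day regimen, i.p. test compound, oral miltefosine; n = 5) isolated day 4 and day 7 post-treatment. Cultured in phenol red-free RPMI 1640 with 5 μg/mL SLA for 72 h at 37 °C, 5% CO2. Supernatant nitrite measured by Griess assay at 540 nm against a sodium nitrite standard curve.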
For orientation: Griess reagent forms a coloured azo dye with nitrite.

The subject of data set [2] is Mus musculus. As to the kind of experiment: Increase in iNOS mRNA expression level in Balb/c mouse splenocytes infected with Leishmania donovani amastigote forms at 25 mg/kg, ip cotreated with 5 mg/kg, po miltefosine for 5 consecutive days measured on day 4 post last treatment by RT-PCR assay relative to control. The format is functional. A digest of the protocol:
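Infected BALB/c mice dosed for 5 consecutive days (test compound i.p. in 8% DMSO, miltefosine oral), n = 5 per group; splenocytes taken day 4 and day 7 post-treatment. Total RNA extracted and iNOS mRNA quantified by real-time PCR, normalized to mouse β-actin, expressed as fold change over uninfected controls.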

A short description of data set [3]: Elimination rate constant in Swiss mouse at 50 mg/kg, po by LC-MS/MS analysis. The following applies: in vivo. The format is ADME, organism-based.
A short description of data set [4]: Selectivity index, ratio of CC50 for African green monkey Vero cells to IC50 for Leishmania donovani MHOM/IN/80/DD8 amastigote forms infected in mouse J774 cells. Type of data set: toxicity, cell-based. As to conditions: read-out: Ratio CC50/IC50. The method, boiled down: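 CC50: Vero or J774 cells (1×10^5/well) exposed 72 h to seven two-fold dilutions, 500–7.81 μM; MTT 2 h at 37 °C, formazan in DMSO read at 540 nm. IC50: luciferase-expressing Dd8 amastigotes in J774 macrophages (1:8), 72 h, luminescence, four-parameter Hill fit. SI = CC50/IC50, IC50 mean of three experiments.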

The next data set concerns Leishmania donovani. As to the kind of experiment: Induction of apoptosis in Leishmania donovani MHOM/IN/80/DD8 promastigote forms assessed as DNA fragmentation at 50 uM after 48 hrs by propidium iodide staining based TUNEL assay. The format is functional. The method, boiled down: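 DNA fragmentation detected by TUNEL under fluorescence and phase-contrast microscopy, with counts of TUNEL-positive cells; three independent experiments.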

Data set [5] relates to Mus musculus. Kind of data set: Increase in IL-12 level in Balb/c mouse splenocytes infected with Leishmania donovani amastigote forms at 25 mg/kg, ip co-treated with 5 mg/kg, po miltefosine administered for 5 consecutive days measured on day 4 post last treatment by sandwich ELISA relative to control. The format is functional. A digest of the protocol: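 Splenocytes (2×10^6) from treated infected BALB/c mice taken on day 4 or 7 post-treatment. Cultured in phenol-red-free RPMI 1640 with 5 μg/mL soluble L. donovani antigen for 72 h at 37 °C, 5% CO2. Supernatant cytokines measured by sandwich ELISA against a standard curve. Mean ± SD, n = 5 mice per group, three independent experiments.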
In general terms: ELISA stands for enzyme-linked immunosorbent assay.

With `COc1ccc(C2C3=C(CCC3=O)Nc3c2c(-c2c[nH]c4ccccc24)nn3-c2ccc(Cl)c(Cl)c2)cc1OC` (stereo unspecified), the figures for the “fold change (FC)” value in the data set with Mus musculus [1], with Mus musculus [2] and in the data set with Mus musculus [5] were 4.1, 11.8 and 12.7, respectively. The k el in data set [3] was 3.89e-05 s⁻¹. Moreover, the selectivity ratio in data set [4] was 108. The result with Leishmania donovani was Active.
